Legend:
MDA-MB-468 = assay: Cytotoxicity against human MDA-MB-468 cells assessed as growth inhibition at 10 uM after 48 hrs by SRB assay; assay type: functional; conditions: MDA-MB-468, 48 h, read-out: GI
Procedure, shortened: (§1)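 Single-dose NCI 60-cell screen at 10 µM with 48 h exposure and sulforhodamine B read-out. Values are percentage growth per cell line. A summary ratio counts cell lines with 0–50% growth over all cell lines tested.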

NCI/ADR-RES = assay: Cytotoxicity against human NCI/ADR-RES cells assessed as growth inhibition at 10 uM after 48 hrs by SRB assay; assay type: functional; conditions: read-out: GI; procedure, shortened: as §1
PC-3 = assay: Cytotoxicity against human PC3 cells assessed as growth inhibition at 10 uM after 48 hrs by SRB assay; assay type: functional; conditions: PC-3, 48 h, read-out: GI; procedure, shortened: as §1
UO-31 = assay: Cytotoxicity against human UO31 cells assessed as growth inhibition at 10 uM after 48 hrs by SRB assay; assay type: functional; conditions: UO-31, 48 h, read-out: GI; procedure, shortened: as §1
UACC-257 = assay: Cytotoxicity against human UACC257 cells assessed as growth inhibition at 10 uM after 48 hrs by SRB assay; assay type: functional; conditions: UACC-257, 48 h, read-out: GI; procedure, shortened: as §1
SW-620 = assay: Cytotoxicity against human SW620 cells assessed as growth inhibition at 10 uM after 48 hrs by SRB assay; assay type: functional; conditions: SW-620, 48 h, read-out: GI; procedure, shortened: as §1
HCC 2998 = assay: Cytotoxicity against human HCC2998 cells assessed as growth inhibition at 10 uM after 48 hrs by SRB assay; assay type: functional; conditions: HCC 2998, 48 h, read-out: GI; procedure, shortened: as §1
KM12 = assay: Cytotoxicity against human KM12 cells assessed as growth inhibition at 10 uM after 48 hrs by SRB assay; assay type: functional; conditions: KM12, 48 h, read-out: GI; procedure, shortened: as §1
SNB-75 = assay: Cytotoxicity against human SNB75 cells assessed as growth inhibition at 10 uM after 48 hrs by SRB assay; assay type: functional; conditions: SNB-75, 48 h, read-out: GI; procedure, shortened: as §1
HOP-62 = assay: Cytotoxicity against human HOP62 cells assessed as growth inhibition at 10 uM after 48 hrs by SRB assay; assay type: functional; conditions: HOP-62, 48 h, read-out: GI; procedure, shortened: as §1
NCI-H522 = assay: Cytotoxicity against human NCI-H522 cells assessed as growth inhibition at 10 uM after 48 hrs by SRB assay; assay type: functional; conditions: NCI-H522, 48 h, read-out: GI; procedure, shortened: as §1
SR = assay: Cytotoxicity against human SR cells assessed as growth inhibition at 10 uM after 48 hrs by SRB assay; assay type: functional; conditions: read-out: GI; procedure, shortened: as §1
Ovis aries = species: Ovis aries; assay: Inhibition of sheep brain tubulin assembly at 100 uM by DAPI staining-based fluorescence assay
Procedure, shortened: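 Tubulin from sheep brain, purified by two assembly–disassembly cycles, at about 2–3 mg/mL in 0.1 M MES, 0.5 mM MgCl2, 1 mM EGTA, 1 mM GTP, pH 6.6. Assembly followed by DAPI fluorescence at 37 °C. Single-point inhibition tested at 100 µM. IC50 is the concentration halving the assembly rate relative to no compound, mean of two experiments, with reference inhibitors run the same day.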

With `COc1ccc(C(=O)c2cc(F)c(F)c(OC)c2F)c(OC)c1NC(C)=O` the inhibition of growth at 10 µM (MDA-MB-468) was 81%, the inhibition of growth at 10 µM (NCI/ADR-RES) was 55% and the inhibition of growth at 10 µM (PC-3) was 27%. The inhibition of growth at 10 µM (UO-31) was 30%, the inhibition of growth at 10 µM (UACC-257) was 21% and the inhibition of growth at 10 µM (SW-620) was 37%. It also gave an inhibition of growth at 10 µM (HCC 2998) of 31%, an inhibition of growth at 10 µM (KM12) of 57% and an inhibition of growth at 10 µM (SNB-75) of 44%. It also gave an inhibition of growth at 10 µM (HOP-62) of 30%, an inhibition of growth at 10 µM (NCI-H522) of 83% and an inhibition of growth at 10 µM (SR) of 49%. It also gave an inhibition (Ovis aries) of 39%.

Source: ChEMBL document CHEMBL2384929, “Synthesis and biological evaluation of fluoro analogues of antimitotic phenstatin” (Bioorg Med Chem, 2013)
